Laboratory results taken from article PMC4415852 (Cancer cell, 2015).

What was measured:
[1] = Tolerability in normal C57BL/6 mice; assay type: in vivo; conditions: 10 days, twice daily oral gavage
Summary of the method: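 Normal C57BL/6 mice received test compound or vehicle by oral gavage twice daily for 10 days, the same regimen as the leukemia survival studies. Body weight, organ weight and tissue damage were assessed afterwards.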

[2] = system: MV4;11 human MLL leukemia cells; conditions: for inhibition of tumor growth: once daily i.p., MI-503 60 mg/kg, MI-463 35 mg/kg, in words
[3] = Pharmacokinetic studies in mice; assay type: in vivo; conditions: single intravenous or oral dose
[4] = system: BMCs transformed with the Hoxa9/Meis1 oncogenes (HM-2); assay: MTT cell viability assay, Hoxa9/Meis1 transformed BMCs; assay type: cell-based, murine; conditions: HM-2 BMCs, 7 days
Summary of the method: (§1)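 Cells were plated with test compound or 0.25% DMSO and kept at 37 °C for 7 days. At day 4 the media was changed, viable cell numbers were reset to the starting density and compound was re-added. Read-out was MTT with absorbance at 570 nm, from titration curves. Mean ± SD, n = 4. Non-MLL lines were HL-60, NB4 and Jurkat; murine bone marrow cells were Hoxa9/Meis1-transformed.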

[5] = system: human leukemia cell lines without MLL translocations; assay: MTT assay, human leukemia cell lines without MLL translocations; assay type: cell-based; conditions: in words
Summary of the method: as §1

[6] = system: MV4;11 human leukemia cells expressing MLL-AF4; assay: Long term viability study in MV4; assay type: cell-based; conditions: MV4;11, at day 10, first treatment phase
Summary of the method: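 Cycle of 10 days exposure to test compound at several concentrations, 10 days wash-out without compound, then 10 further days of re-treatment. Viable cell numbers were normalized to the DMSO control. Values are means of duplicates ± SD. The day-10 read-out is taken from the first exposure phase.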

[7] = system: MLL-AF9 leukemia; assay: Bone marrow transplantation model of murine MLL-AF9 leukemia; assay type: in vivo; conditions: for increase of median survival: MI-463 50 mg/kg, MI-503 80 mg/kg, twice daily oral gavage, 10 days
[8] = system: murine bone marrow cells (BMC) transformed with the MLL-AF9 oncogene; assay: MTT cell viability assay, MLL-AF9 transformed BMCs; assay type: cell-based; conditions: read-out: half-maximal growth inhibitory concentration (GI50); after 7 days of treatment
Summary of the method: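 Leukemia cells were plated and exposed to a test compound titration or 0.25% DMSO at 37 °C for 7 days. On day 4, media was changed, viable cell numbers were reset to the starting density and compound was re-supplied. Viability was read by MTT absorbance at 570 nm from titration curves. n = 4, mean ± SD.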

[9] = system: MLL leukemia patient samples; assay: Methylcellulose colony forming assay, MLL leukemia primary patient samples; assay type: cell-based, human; conditions: at submicromolar or low micromolar concentrations, 14 days
Summary of the method: (§2)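 Primary cells (peripheral blood mononuclear, thawed) were pre-cultured 24 hr in RPMI-1640 with 10% FBS, 1% penicillin/streptomycin, 10 ng/mL human IL-3 and 10 ng/mL IL-6 plus SCF. They were then plated in duplicate at 7.5–15 × 10^4 cells in cytokine-supplemented methylcellulose containing test compound or DMSO. Incubation was 14 days at 37 °C, 5% CO2, followed by iodonitrotetrazolium chloride staining. Colony counts were normalized to DMSO; mean ± SD, n = 2.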

[10] = target: T1, menin (Homo sapiens, UniProt O00255); assay: Isothermal Titration Calorimetry, binding to menin; conditions: in words
T1 sequence (O00255 1-610): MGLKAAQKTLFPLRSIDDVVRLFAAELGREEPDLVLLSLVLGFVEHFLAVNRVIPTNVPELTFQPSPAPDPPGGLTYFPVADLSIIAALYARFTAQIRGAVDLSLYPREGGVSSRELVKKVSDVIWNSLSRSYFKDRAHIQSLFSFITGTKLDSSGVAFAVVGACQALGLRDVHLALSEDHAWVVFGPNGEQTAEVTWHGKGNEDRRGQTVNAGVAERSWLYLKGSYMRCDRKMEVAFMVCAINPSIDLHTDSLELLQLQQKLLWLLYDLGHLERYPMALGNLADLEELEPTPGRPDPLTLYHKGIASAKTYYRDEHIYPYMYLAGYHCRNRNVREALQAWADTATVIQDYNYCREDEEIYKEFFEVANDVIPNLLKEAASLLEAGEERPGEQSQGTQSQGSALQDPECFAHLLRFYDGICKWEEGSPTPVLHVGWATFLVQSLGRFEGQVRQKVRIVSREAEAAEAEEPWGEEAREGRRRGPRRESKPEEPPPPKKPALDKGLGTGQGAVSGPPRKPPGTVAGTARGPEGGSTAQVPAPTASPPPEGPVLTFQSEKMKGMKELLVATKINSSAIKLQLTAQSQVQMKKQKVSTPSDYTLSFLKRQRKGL

[11] = system: control AML patient samples; assay type: cell-based, human; conditions: except at the highest concentration (6 μM) in the AML-9571 sample
Summary of the method: as §2

[12] = target: T2, menin-MLL-AF9 interaction (Homo sapiens, UniProt O00255); assay: Co-immunoprecipitation in HEK293 cells transfected with MLL-AF9; assay type: cell-based; conditions: at sub-micromolar concentrations
T2 sequence (O00255 1-610): T1 sequence (O00255 1-610)

[13] = Metabolic stability; assay type: in vitro ADME; conditions: in words
[14] = system: MLL leukemia patient samples; assay: Cell viability assay in primary MLL leukemia patient samples; assay type: cell-based, human; conditions: 7 days of treatment, in words
Summary of the method: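 Primary AML cells (mononuclear cells from peripheral blood, isolated by density gradient and red cell lysis, frozen in 10% DMSO) were exposed to test compound or 0.25% DMSO vehicle for 7 days. Stains were anti-human CD45, CD34 and CD38, then Annexin V and 7-AAD, with ≥2 × 10^5 events per sample by flow cytometry. Annexin V/7-AAD double negative cells counted as viable, shown as % of DMSO. Blasts were hCD45+. Mean ± SD, n = 2.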

| Structure (SMILES) | body weight, organ weight, tissue damage [1] | reduction in MV4;11 tumor volume ([2]; 60 mg/kg once daily i.p.) | inhibition of tumor growth [2] | oral bioavailability [3] | effect on cell growth inhibition [4] | growth suppressive activity [5] | GI50 [6] | increase of median survival [7] | GI50 [8] | reduction in colony number [9] | binding affinity to menin [10] | effect on colony formation [11] | inhibition of the menin-MLL-AF9 interaction [12] | metabolic stability [13] | body weight loss / tolerability ([7]; MLL-AF9 leukemia mice, 10 days of treatment, twice daily p.o.) | effect on cell growth and blast population [14] |
| --- | --- | --- | --- | --- | --- | --- | --- | --- | --- | --- | --- | --- | --- | --- | --- | --- |
| Cc1c(CN2CCC(Nc3ncnc4sc(CC(F)(F)F)cc34)CC2)ccc2c1cc(C#N)n2Cc1cn[nH]c1 [MI-503] | no decrease in body weight, organ weight or tissue damage | over 80% | strong inhibition | 75% | no effect | only a minimal effect | 200 nM | ~ 45% | 220 nM | over 50% | low nanomolar | little effect | effectively inhibit | – | – | – |
| CC1(C)CN=C(N2CCN(c3ncnc4sc(CC(F)(F)F)cc34)CC2)S1 [MI-2-2] | – | – | – | – | – | – | – | – | – | – | – | – | – | very poor | – | – |
| Cc1c(CN2CCC(Nc3ncnc4sc(CC(F)(F)F)cc34)CC2)ccc2[nH]c(C#N)cc12 [MI-463] | no decrease in body weight, organ weight or tissue damage | – | strong inhibition | ~ 45% | no effect | only a minimal effect | – | ~ 70% | – | over 50% | – | little effect | – | – | no significant body weight loss | marked decrease |
